Laboratory results from publication PMC7821153 (Chemical Biology & Drug Design, 2020).

Columns and labels:
Type in all cases: cell-based
[1] = system: HIV-1 NNRTI-resistant mutant H221Y; experiment: Single-round infectivity assay, H221Y; details: Human immunodeficiency virus 1, read-out: EC50 H221Y
In short: (§1)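 Single-round infection with the HIV-1-based vector pNLNgoMIVR-ΔENV.LUC (Env-deleted, luciferase-carrying) bearing the indicated RT mutation(s), used to derive EC50. The mutant vectors are previously described constructs.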

[2] = system: HIV-1 NNRTI-resistant mutant K103N/Y181C; experiment: Single-round infectivity assay, K103N/Y181C; details: Human immunodeficiency virus 1, read-out: EC50 K103N/Y181C
In short: as §1

[3] = system: HIV-1 NNRTI-resistant mutant Y181C; experiment: Single-round infectivity assay, Y181C; details: Human immunodeficiency virus 1, read-out: EC50 Y181C
In short: as §1

WT HIV-1 = experiment: Single-round infectivity assay, WT RT vector; details: for EC50: Human immunodeficiency virus 1, read-out: EC50 WT; for TI (therapeutic index): calculated from CC50 and WT EC50
In short: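 Single-round infection with an HIV-1-based vector (pNLNgoMIVR-ΔENV.LUC, Env-deleted, luciferase-carrying) with wild-type RT, used to derive EC50. Therapeutic index is calculated from CC50 (ATP-dependent luminescence assay) and wild-type EC50. Three independent experiments (n = 3), with standard deviations.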

[4] = system: HIV-1 NNRTI-resistant mutant E138K; experiment: Single-round infectivity assay, E138K; details: Human immunodeficiency virus 1, read-out: EC50 E138K
In short: as §1

[5] = system: HIV-1 NNRTI-resistant mutant K103N; experiment: Single-round infectivity assay, K103N; details: Human immunodeficiency virus 1, read-out: EC50 K103N
In short: as §1

[6] = system: HIV-1 NNRTI-resistant mutant Y188L; experiment: Single-round infectivity assay, Y188L; details: Human immunodeficiency virus 1, read-out: EC50 Y188L
In short: as §1

[7] = system: HIV-1 NNRTI-resistant mutant L100I; experiment: Single-round infectivity assay, L100I; details: Human immunodeficiency virus 1, read-out: EC50 L100I
In short: as §1

[8] = Cellular cytotoxicity, ATP-dependent luminescence assay
In short: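 Cytotoxicity measured by ATP-dependent luminescence, with CC50 derived. Values are from three independent experiments (n = 3), and standard deviations are reported.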

[9] = system: HIV-1 RT-resistant mutant K101E; experiment: Single-round infectivity assay, K101E; details: Human immunodeficiency virus 1, read-out: EC50 K101E
In short: as §1

[10] = system: HIV-1 NNRTI-resistant mutant K103N/P225H; experiment: Single-round infectivity assay, K103N/P225H; details: Human immunodeficiency virus 1, read-out: EC50 K103N/P225H
In short: as §1

[11] = system: HIV-1 NNRTI-resistant mutant V106A/G190A/F227L; experiment: Single-round infectivity assay, V106A/G190A/F227L; details: Human immunodeficiency virus 1, read-out: EC50 V106A/G190A/F227L
In short: as §1

[12] = system: HIV-1 DOR-resistant mutant V106A/F227L/L234I; experiment: Single-round infectivity assay, V106A/F227L/L234I; details: read-out: EC50 V106A/F227L/L234I; single-round infection, n = 3
In short: as §1

[13] = system: HIV-1 NNRTI-resistant mutant L100I/K103N; experiment: Single-round infectivity assay, L100I/K103N; details: Human immunodeficiency virus 1, read-out: EC50 L100I/K103N
In short: as §1

[14] = system: HIV-1 NNRTI-resistant mutant G190A; experiment: Single-round infectivity assay, G190A; details: read-out: EC50 G190A; single-round infection, n = 3
In short: as §1

[15] = system: HIV-1 NNRTI-resistant mutant M230L; experiment: Single-round infectivity assay, M230L; details: Human immunodeficiency virus 1, read-out: EC50 M230L
In short: as §1

[16] = system: HIV-1 NNRTI-resistant mutant P236L; experiment: Single-round infectivity assay, P236L; details: read-out: EC50 P236L; single-round infection, n = 3
In short: as §1

[17] = system: HIV-1 RT-resistant mutant K101E/M184V; experiment: Single-round infectivity assay, K101E/M184V; details: read-out: EC50 K101E/M184V; single-round infection, n = 3
In short: as §1

[18] = system: HIV-1 RT-resistant mutant K101E/M184I; experiment: Single-round infectivity assay, K101E/M184I; details: read-out: EC50 K101E/M184I; single-round infection, n = 3
In short: as §1

[19] = system: HIV-1 RT-resistant mutant D67E; experiment: Single-round infectivity assay, D67E; details: read-out: EC50 D67E; single-round infection, n = 3
In short: as §1

[20] = system: HIV-1 NNRTI-resistant mutant K101P; experiment: Single-round infectivity assay, K101P; details: read-out: EC50 K101P; single-round infection, n = 3
In short: as §1

[21] = system: HIV-1 DOR-resistant mutant V106A/F227L; experiment: Single-round infectivity assay, V106A/F227L; details: read-out: EC50 V106A/F227L; single-round infection, n = 3
In short: as §1

[22] = system: HIV-1 DOR-resistant mutant V106A/L234I; experiment: Single-round infectivity assay, V106A/L234I; details: read-out: EC50 V106A/L234I; single-round infection, n = 3
In short: as §1

[23] = system: HIV-1 DOR-resistant mutant L234I; experiment: Single-round infectivity assay, L234I; details: read-out: EC50 L234I; single-round infection, n = 3
In short: as §1

[24] = system: HIV-1 NNRTI-resistant mutant G190S; experiment: Single-round infectivity assay, G190S; details: read-out: EC50 G190S; single-round infection, n = 3
In short: as §1

| Structure (SMILES) | EC50 [1] [nM] | EC50 [2] [nM] | EC50 [3] [nM] | EC50 (WT HIV-1) [nM] | TI (therapeutic index) (WT HIV-1) | EC50 [4] [nM] | EC50 [5] [nM] | EC50 [6] [nM] | EC50 [7] [nM] | CC50 [8] [nM] | EC50 [9] [nM] | EC50 [10] [nM] | EC50 [11] [nM] | EC50 [12] [nM] | EC50 [13] [nM] | EC50 [15] [nM] | other results |
| --- | --- | --- | --- | --- | --- | --- | --- | --- | --- | --- | --- | --- | --- | --- | --- | --- | --- |
| Cc1cc(/C=C/C#N)cc(C)c1Nc1ncc(N)c(Nc2c(C)cc(/C=C/C#N)cc2C)n1 [Compound 6, (2E,2′E)‐3,3′‐(((5‐aminopyrimidine‐2,4‐diyl)bis(azanediyl))bis(3,5‐dimethyl‐4,1‐phenylene))diacrylonitrile] | 79.2 ± 6.4 | > 5000 | 2760 ± 580 | 27.2 ± 3.3 | 1,651 | 1070 ± 60 | 75.5 ± 5.6 | > 5000 | 3640 | 44900 ± 600 |  |  |  |  |  |  |  |
| Cc1cc(/C=C/C#N)cc(C)c1Nc1nc(Nc2ccc3cc(C#N)ccc3c2)ncc1N [Compound 7, (E)‐6‐((5‐amino‐4‐((4‐(2‐cyanovinyl)‐2,6‐dimethylphenyl)amino)pyrimidin‐2‐yl)amino)‐2‐naphthonitrile] | 2.8 ± 0.2 | 156 ± 12.7 | 15.6 ± 2 | 2.3 ± 0.3 | 10,000 | 27.6 ± 2.4 | 4 ± 0.8 | 152 ± 21.3 | 4.5 ± 0.4 | 23000 ± 2300 | 9.9 ± 2 | 25.3 ± 3 | 5.2 ± 1 | 3.5 ± 0.2 | 265 ± 5.9 | 21.4 ± 4.2 | EC50 [14]: 1.4 ± 0.1 nM; EC50 [16]: 1.2 ± 0.3 nM; EC50 [17]: 3 ± 0.3 nM; EC50 [18]: 9.4 ± 0.4 nM; EC50 [19]: 9.7 ± 1.2 nM |
| Cc1cc(/C=C/C#N)cc(C)c1Nc1nc(Nc2ccc3cc(/C=C/C#N)ccc3c2)ncc1N [Compound 8, (E)‐3‐(4‐((5‐amino‐2‐((6‐((E)‐2‐cyanovinyl)naphthalen‐2‐yl)amino)pyrimidin‐4‐yl)amino)‐3,5‐dimethylphenyl)acrylonitrile] | 18.7 ± 2.5 | 1990 | 264 ± 15.9 | 6.8 ± 0.6 | 1,588 | 534 ± 27.1 | 121 ± 9.7 | 3070 | 242 ± 35.4 | 10800 ± 700 |  |  |  |  |  |  |  |
| Cc1cc(/C=C/C#N)cc(C)c1Nc1ncc2ncn(-c3c(C)cc(/C=C/C#N)cc3C)c2n1 [Compound 9, (E)‐3‐(4‐((9‐(4‐((E)‐2‐cyanovinyl)‐2,6‐dimethylphenyl)‐9H‐purin‐2‐yl)amino)‐3,5‐dimethylphenyl)acrylonitrile] | 19.4 ± 2.2 | > 5000 | > 5000 | 10.4 ± 0.6 | 18,423 | 150 ± 6.9 | 48 ± 4.2 | > 5000 | 156 ± 30.6 | 192000 ± 11000 |  |  |  |  |  |  |  |
| Cc1cc(/C=C/C#N)cc(C)c1-n1cnc2cnc(Nc3ccc4cc(/C=C/C#N)ccc4c3)nc21 [Compound 11, (E)‐3‐(6‐((9‐(4‐((E)‐2‐cyanovinyl)‐2,6‐dimethylphenyl)‐9H‐purin‐2‐yl)amino)naphthalen‐2‐yl)acrylonitrile] | 17.1 ± 2.1 | > 5000 | > 5000 | 10.2 ± 1.9 | 1,676 | > 5000 | 232 ± 22.3 | > 5000 | 78 ± 11.7 | 17100 ± 800 |  |  |  |  |  |  |  |
| Cc1cc(/C=C/C#N)cc(C)c1Nc1nc(Nc2ccc(/C=C/C#N)cc2)ncc1N [Compound 12, (E)‐3‐(4‐((5‐amino‐2‐((4‐((E)‐2‐cyanovinyl)phenyl)amino)pyrimidin‐4‐yl)amino)‐3,5‐dimethylphenyl)acrylonitrile] | 1.6 ± 0.1 | 22.4 ± 1.1 | 5.3 ± 0.8 | 1.2 ± 0.2 | >25,000 | 6.5 ± 0.9 | 1.6 ± 0.2 | 44 ± 2.6 | 1.8 ± 0.2 | 32200 ± 1500 | 3.4 ± 0.1 | 1.6 ± 0.2 | 2.5 ± 0.5 | 1.3 ± 0.1 | 16.1 ± 0.2 | 16.9 ± 1.2 | EC50 [20]: 126 ± 29.4 nM; EC50 [21]: 2 ± 0.1 nM; EC50 [22]: 1.4 ± 0.5 nM |
| Cc1cc(/C=C/C#N)cc(C)c1-n1cnc2cnc(Nc3ccc(/C=C/C#N)cc3)nc21 [Compound 13, (E)‐3‐(4‐((9‐(4‐((E)‐2‐cyanovinyl)‐2,6‐dimethylphenyl)‐9H‐purin‐2‐yl)amino)phenyl)acrylonitrile] | 2.6 ± 0.7 | 323 ± 56.7 | 92.4 ± 10 | 1.4 ± 0.2 | >25,000 | 29.1 ± 1.9 | 9.3 ± 0.7 | 208 ± 12 | 28.6 ± 7.6 | > 250000 | 9.7 ± 1.2 | 29.1 ± 1.6 | 4.7 ± 0.9 | 5.4 ± 1.1 | 252 ± 21.9 | 60 ± 0.9 | EC50 [23]: 1.8 ± 0.4 nM; EC50 [24]: 1.2 ± 0.3 nM; EC50 [16]: 1.1 ± 0.05 nM; EC50 [17]: 3.9 ± 0.6 nM; EC50 [18]: 7 ± 0.6 nM; EC50 [19]: 9.5 ± 1.8 nM |
| Cn1c(Cn2ccc(C(F)(F)F)c(Oc3cc(Cl)cc(C#N)c3)c2=O)n[nH]c1=O [DOR, doravirine, reference compound] | 4.6 ± 1.8 | 11.3 ± 5.9 | 2 ± 0.2 |  | >25,000 | 13.9 ± 2.4 | 4.5 ± 2.8 | > 100 | 1.1 ± 0.2 |  | 0.4 ± 0.04 | 25.3 ± 4.5 | > 100 |  | 2 ± 0.8 | 51.1 ± 6.5 |  |
| O=C1Nc2ccc(Cl)cc2[C@@](C#CC2CC2)(C(F)(F)F)O1 [EFV, efavirenz, reference compound] | 2.2 ± 0.4 | 36 ± 8.4 | 1.6 ± 0.1 | 0.9 ± 0.1 | >25,000 | 2.5 ± 0.4 | 35.8 ± 9.1 | 76.8 ± 6.5 | 5.4 ± 0.9 | 36400 ± 1600 | 11 ± 1.2 | 50.4 ± 3.1 | 185 ± 19.8 |  | 488 ± 50 | 14.3 ± 2 |  |
| Cc1cc(/C=C/C#N)cc(C)c1Nc1ccnc(Nc2ccc(C#N)cc2)n1 [RPV, rilpivirine, reference compound] | 1.3 ± 0.1 | 3.5 ± 0.3 | 1.4 ± 0.4 |  | >25,000 | 1 ± 0.1 | 1 ± 0.2 | 2.3 ± 0.2 | 0.1 ± 0.03 |  | 2.6 ± 1.6 | 0.6 ± 0.2 | 0.5 ± 0.02 |  | 2.3 ± 0.2 | 1.7 | EC50 [21]: 0.8 ± 0.1 nM |
